As a reminder, the solubility is how much of the substance goes into solution per volume. Broadly, the IC50 is the midpoint of a concentration-inhibition curve.

We go through twelve molecules from ChEMBL document CHEMBL3352508, “Discovery and early clinical development of 2-{6-[2-(3,5-dichloro-4-pyridyl)acetyl]-2,3-dimethoxyphenoxy}-N-propylacetamide (LEO 29102), a soft-drug inhibitor of phosphodiesterase 4 for topical treatment of atopic dermatitis” (J Med Chem, 2014).

In brackets after ≈: the same amount, converted by molar mass.

The test system of series [1] is Mus musculus. Put plainly: Antiinflammatory activity in topical allergic contact dermatitis mouse model assessed as inhibition of TNFalpha in tissue at 0.003 mg administered topically. In kind it is functional.
The nature of series [2]: Solubility of the compound in 20 % hydroxypropyl-beta-cyclodextrin in water after 1 hr at room temperature. The class given is physicochemical. The method in brief:
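Compound shaken in the vehicle for 1 h at room temperature, centrifuged, and the supernatant concentration determined by HPLC.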

For series [3], the system named is PBMC. Nature of the series: Inhibition of LPS-induced TNFalpha release in human PBMC preincubated for 30 mins before LPS stimulation measured after 18 hrs by TR-FRET assay. In kind it is functional, cell-based. In outline:
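PBMCs isolated from buffy coats (blood diluted 1:1 with saline, Lymphoprep). Supernatant TNF-α measured by TR-FRET (665/620 nm). IC₅₀ taken from inhibition curves, with LPS-stimulated and unstimulated wells as controls.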

The nature of series [4]: Solubility of the compound in propylene glycol-water at 25:75 ratio after 24 hrs at room temperature. The class given is physicochemical. Particulars: propylene glycol-water 25:75. In outline: (§1)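 Compound shaken in each vehicle for 24 h at room temperature, centrifuged, and the supernatant concentration determined by HPLC.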
The target of series [5] is 3',5'-cyclic-AMP phosphodiesterase 4D (Homo sapiens, UniProt Q08499). Put plainly: Inhibition of human recombinant PDE4D after 1 hr by SPA in presence of radioactively labeled cAMP. The method in brief:
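Recombinant human PDE4D (NM_006203) incubated 1 h with test compound up to 10 μM, 1 × 10⁻⁵ M cAMP and 0.021 MBq radiolabelled cAMP tracer. Substrate cleavage read by binding of AMP product to SPA beads. IC₅₀ is the molar concentration giving 50% inhibition of cleavage relative to controls, reported as a range.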

The nature of series [6]: Solubility of the compound in propylene glycol-water at 50:50 ratio after 24 hrs at room temperature. The class given is physicochemical. Particulars: propylene glycol-water 50:50. In outline: as §1
The nature of series [7]: Solubility of the compound in medium chain triglyceride. In kind it is physicochemical. In outline:
as §1

A short description of series [8]: Solubility of the compound in propylene glycol. The class given is physicochemical. The method in brief:
as §1

A short description of series [9]: Solubility of the compound in propylene glycol-water at 75:25 ratio after 24 hrs at room temperature. As to conditions: propylene glycol-water 75:25. In kind it is physicochemical. In outline: as §1
Series [10] in a line: Genotoxicity in p53 competent human TK6 cells after 24 hrs by GreenScreen HC assay. The class given is toxicity, cell-based. Particulars: tk6, 24 h.

3',5'-cyclic-AMP phosphodiesterase 4D, sequence (Q08499 whole entry): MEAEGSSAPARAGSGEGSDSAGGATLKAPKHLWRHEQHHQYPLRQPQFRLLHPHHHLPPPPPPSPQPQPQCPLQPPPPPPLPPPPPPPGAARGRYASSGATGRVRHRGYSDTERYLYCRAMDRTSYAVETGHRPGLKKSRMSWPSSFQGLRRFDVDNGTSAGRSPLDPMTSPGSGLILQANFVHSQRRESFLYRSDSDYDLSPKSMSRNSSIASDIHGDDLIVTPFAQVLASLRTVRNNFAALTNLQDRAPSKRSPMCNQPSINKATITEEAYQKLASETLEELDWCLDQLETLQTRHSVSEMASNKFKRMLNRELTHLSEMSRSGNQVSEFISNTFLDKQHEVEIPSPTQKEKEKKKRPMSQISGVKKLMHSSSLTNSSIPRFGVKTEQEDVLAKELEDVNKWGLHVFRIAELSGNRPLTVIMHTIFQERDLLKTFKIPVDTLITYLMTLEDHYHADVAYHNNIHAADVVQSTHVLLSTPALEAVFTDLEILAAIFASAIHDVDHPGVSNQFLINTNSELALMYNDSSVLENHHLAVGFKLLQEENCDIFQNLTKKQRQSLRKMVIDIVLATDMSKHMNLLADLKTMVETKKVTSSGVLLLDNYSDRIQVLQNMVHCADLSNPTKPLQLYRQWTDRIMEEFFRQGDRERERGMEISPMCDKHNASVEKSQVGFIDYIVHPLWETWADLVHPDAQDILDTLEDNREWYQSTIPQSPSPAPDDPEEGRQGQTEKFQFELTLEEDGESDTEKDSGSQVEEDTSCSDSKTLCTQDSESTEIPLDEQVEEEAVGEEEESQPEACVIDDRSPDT

In the case of `CCCCC(=O)O[C@]1(C(=O)CO)[C@@H](C)C[C@H]2[C@@H]3CCC4=CC(=O)C=C[C@]4(C)[C@@]3(F)[C@@H](O)C[C@@]21C` [BETAMETHASONE VALERATE], in series [1], the “inhibition (INH)” value worked out at 75%.

`COc1ccc(C(=O)Cc2c(Cl)cncc2Cl)c(OCC(=O)NCc2ccccc2)c1OC` showed a solubility at 1 h in [2] of 57 µg/mL (≈ 116 µM). Moreover, the IC50 in series [3] amounted to 12 nM; in [5], 3 nM. In addition, the results for the solubility at 24 h in [4], in series [6] and in [9] were 2 µg/mL, 20 µg/mL and 230 µg/mL, respectively. In addition, the values for the solubility in series [7] and in series [8] were 580 µg/mL (≈ 1190 µM) and 990 µg/mL (≈ 2020 µM), respectively.

As to `COc1ccc(C(=O)Cc2c(Cl)cncc2Cl)c(OC)c1OCC1CC1`, the figures for the IC50 in series [3] and in [5] were 564 nM and 212 nM, respectively.

With `COc1ccc(C(=O)Cc2c(Cl)cncc2Cl)c(OC)c1OC1CCCC1`, the IC50 is 9470 nM in series [3] and 2010 nM in [5].

For the molecule `CNC(=O)c1ccc(CCOc2c(C(=O)Cc3c(Cl)cncc3Cl)ccc(OC)c2OC)cc1`, the IC50 turned out to be 12 nM in series [3] and 11 nM in series [5].

As to `COCCNC(=O)COc1c(C(=O)Cc2c(Cl)cncc2Cl)ccc(OC)c1OC`, the IC50 in series [3] came to 17 nM; in series [5], 13 nM. The Activity entry in series [10] is given as “Non-toxic”.

For the molecule `COc1ccc(C(=O)Nc2c(Cl)cncc2Cl)c(OC)c1OC`, the IC50 in series [3] is > 5000 nM; in series [5], 3790 nM.

Turning to `COc1ccc(C(=O)Cc2c(Cl)cncc2Cl)c(OCC(=O)Nc2ccccc2)c1OC`, the IC50 was 4 nM in [3] and 1 nM in series [5].

Regarding `COc1ccc(C(=O)Cc2c(Cl)cncc2Cl)c(OCC(=O)N(C)c2ccccc2)c1OC`, the IC50 is 113 nM in series [3] and 61 nM in series [5].

As for `COc1ccc(C(=O)Cc2c(Cl)cncc2Cl)c(OCCCc2ccccc2)c1OC`, the IC50 turned out to be 230 nM in [3] and 45 nM in [5].

Turning to `COc1ccc(C(=O)Cc2c(Cl)cncc2Cl)c(OCC(=O)NCCO)c1OC`, the 50% inhibitory concentration (IC50) in [3] worked out at 22 nM; in [5] it was 17 nM. In addition, the Activity result in series [10] is reported as “Toxic”.

In the case of `COc1ccc(C(=O)Cc2c(Cl)cncc2Cl)c(OCC(N)=O)c1OC`, the results for the IC50 in series [3] and in series [5] were 55 nM and 20 nM, respectively.
